Source: ChEMBL document CHEMBL4219168, “Design, synthesis, and evaluation of l-cystine diamides as l-cystine crystallization inhibitors for cystinuria” (Bioorg Med Chem Lett, 2018)
Active and inactive are the calls of the source. The calls are words filed in the database; no cut-off is given here.

Legend:
Cystine [1] = assay: Inhibition of L-cystine crystallization assessed as increase in apparent aqueous solubility at 2 to 10 uM after 72 hrs by fluorescence assay relative to CDME
Cystine [2] = assay: Inhibition of L-cystine crystallization assessed as increase in apparent aqueous solubility at 2 to 10 uM after 72 hrs by fluorescence assay
In short: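 Supersaturated L-cystine in Millipore water was spiked 1:100 with 1 mM or 200 μM diamide stock, giving final 10 μM or 2 μM. Mixtures were held at 25 °C for 72 h. Apparent L-cystine solubility was then read with an in-house fluorescence assay. CDME served as positive control and water as blank.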

Cystine [3] = assay: Inhibition of L-cystine crystallization assessed as increase in apparent aqueous solubility after 72 hrs by fluorescence assay
In short: (§1)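 Dose-response curves were run in supersaturated aqueous L-cystine, with apparent solubility read by fluorescence assay. EC2x is the effective concentration that doubles the apparent solubility of L-cystine in water. The ratio is the potency gain over the CDME control.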

Cystine [4] = assay: Inhibition of L-cystine crystallization assessed as increase in apparent aqueous solubility after 72 hrs by fluorescence assay relative to CDME; in short: as §1

**Q.** How did the inhibition (Cystine [1]) turn out when `CN[C@@H](CSSC[C@H](NC)C(=O)NC1CC1)C(=O)NC1CC1` was run?
**A.** inactive

**Q.** What about the inhibition (Cystine [2]) of the same compound?
**A.** inactive

**Q.** Which EC2 (Cystine [3]) does the source give for `N[C@@H](CSSC[C@H](N)C(=O)N1CCCCC1)C(=O)N1CCCCC1` here?
**A.** 1.59 µM

**Q.** And the fold change (FC) (Cystine [4])?
**A.** 4

**Q.** How did the EC2 (Cystine [3]) turn out when `N[C@@H](CSSC[C@H](N)C(=O)N1CCOCC1)C(=O)N1CCOCC1` was run?
**A.** 0.86 µM

**Q.** And the fold change (FC) (Cystine [4])?
**A.** 7.4

**Q.** With `N[C@@H](CSSC[C@H](N)C(=O)NC1CC1)C(=O)NC1CC1` as the compound, how does the EC2 (Cystine [3]) read?
**A.** 3.53 µM

**Q.** What about the fold change (FC) (Cystine [4]) of the same compound?
**A.** 1.8

**Q.** With `N[C@@H](CSSC[C@H](N)C(=O)NCCO)C(=O)NCCO` as the compound, how does the EC2 (Cystine [3]) read?
**A.** 2.02 µM

**Q.** What about the fold change (FC) (Cystine [4]) of the same compound?
**A.** 3.2

**Q.** What does the source list for `CN[C@@H](CSSC[C@H](NC)C(=O)NCCO)C(=O)NCCO`?
**A.** inhibition (Cystine [1]): inactive; inhibition (Cystine [2]): inactive

**Q.** What does the source list for `CN[C@@H](CSSC[C@H](NC)C(=O)N1CCCC1)C(=O)N1CCCC1`?
**A.** inhibition (Cystine [1]): inactive; inhibition (Cystine [2]): inactive

**Q.** For `COC(=O)[C@@H](N)CSSC[C@H](N)C(=O)OC`, which EC2 (Cystine [3]) is on record?
**A.** 6.37 µM

**Q.** Which inhibition (Cystine [1]) does the source give for `CN[C@@H](CSSC[C@H](NC)C(=O)N(C)C)C(=O)N(C)C` here?
**A.** inactive

**Q.** What about the inhibition (Cystine [2]) of the same compound?
**A.** inactive

**Q.** Which EC2 (Cystine [3]) does the source give for `CN1CCN(C(=O)[C@@H](N)CSSC[C@H](N)C(=O)N2CCN(C)CC2)CC1` here?
**A.** 0.26 µM

**Q.** What about the fold change (FC) (Cystine [4]) of the same compound?
**A.** 24.5

**Q.** With `CN[C@@H](CSSC[C@H](NC)C(=O)N1CCOCC1)C(=O)N1CCOCC1` as the compound, how does the inhibition (Cystine [1]) read?
**A.** inactive

**Q.** What about the inhibition (Cystine [2]) of the same compound?
**A.** inactive

**Q.** With `CCN(CC)C(=O)[C@H](CSSC[C@H](NC)C(=O)N(CC)CC)NC` as the compound, how does the inhibition (Cystine [1]) read?
**A.** inactive

**Q.** What about the inhibition (Cystine [2]) of the same compound?
**A.** inactive

**Q.** `CN[C@@H](CSSC[C@H](NC)C(=O)N1CCCCC1)C(=O)N1CCCCC1` was tested. Which inhibition (Cystine [1]) did it give?
**A.** inactive

**Q.** What about the inhibition (Cystine [2]) of the same compound?
**A.** inactive
